Here are results for 29 molecules from ChEMBL document CHEMBL1125827, “Synthesis and smooth muscle relaxant activity of a new series of potassium channel activators: 3-amido-1,1-dimethylindan-2-ols” (J Med Chem, 1991).

The IC50 is the concentration at which inhibition is half-maximal. High values mean lower potency, low ones higher potency.

For experiment [1], the species on record is Cavia porcellus. The experiment is described as follows: Inhibition of spontaneous tone in guinea pig isolated trachealis. It counts as functional, Trachea.
The species named for experiment [2] is Cavia porcellus. The experiment is described as follows: Intrinsic activity was measured for inhibition of spontaneous tone in guinea pig isolated trachealis. Format: functional. In a few lines:
(§1)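 Spontaneously toned guinea pig trachealis, with compounds added cumulatively. Intrinsic activity is the ratio of maximum relaxation at concentrations up to 20 μM to the maximum relaxation produced by isoprenaline (10⁻³ M) at the end of the experiment, expressed as an arithmetic mean.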

Experiment [3] is filed under the species Cavia porcellus. The experiment can be described thus: Intrinsic activity was measured for inhibition of spontaneous tone in guinea pig isolated trachealis; e=Insufficient material for evaluation. Format: functional. In a few lines:
as §1

Experiment [4] is filed under the species Cavia porcellus. The experiment can be described thus: Compound was measured for inhibition of spontaneous tone in guinea pig isolated trachealis; e=Insufficient material for evaluation. Format: functional. The gist of the method: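 Spontaneously developed tension held at […]. Compounds added cumulatively. Inhibition expressed as a percentage of the relaxation produced by isoprenaline (10⁻³ M) given at the end. IC50 is the concentration giving 50% of the isoprenaline response, read from the dose-response curve; generally a geometric mean of four or more determinations.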

`CC1(C)c2ccc([N+](=O)[O-])cc2[C@@H](N2CCCCC2=O)[C@H]1O` yielded an IC50 in the experiment filed under Cavia porcellus [1] (Cavia porcellus, Trachea) of 350 nM. The same molecule registered an Intrinsic activity in the experiment listed under Cavia porcellus [2] of 0.89.
`CC1(C)C=C(N2CCCCC2=O)c2cc([N+](=O)[O-])ccc21` came in with an Intrinsic activity in the experiment listed under Cavia porcellus [2] of 0.94.
In turn, `CC1(C)Oc2ccc(C#N)cc2[C@@H](N2CCCC2=O)[C@@H]1O` [LEVCROMAKALIM] had an IC50 in the experiment filed under Cavia porcellus [1] (Cavia porcellus, Trachea) of 490 nM. The Intrinsic activity in the experiment filed under Cavia porcellus [2] amounted to 0.88.
`C[C@@H]1CCC(=O)N1C1=CC(C)(C)c2ccc([N+](=O)[O-])cc21` showed a 50% inhibitory concentration (IC50) in the experiment listed under Cavia porcellus [1] (Cavia porcellus, Trachea) of 2420 nM. Besides, in the experiment filed under Cavia porcellus [2], the Intrinsic activity is 0.84.
As for `CC1(C)Oc2ccc(C#N)cc2C(N2CCCC2=O)C1O` (centres undefined) [CROMAKALIM], the Intrinsic activity in the experiment listed under Cavia porcellus [2] was 0.89.
On to `CC1(C)c2cc(C#N)ccc2[C@@H](N2CCCCC2=O)[C@@H]1O`, for which the concentration for half-maximal inhibition (IC50) in the experiment filed under Cavia porcellus [1] (Cavia porcellus, Trachea) was over 20000 nM. The Intrinsic activity in the experiment filed under Cavia porcellus [2] was determined as 0.17.
In the experiment listed under Cavia porcellus [1] (Cavia porcellus, Trachea), `CCc1ccc2c(c1)[C@@H](N1CCCCC1=O)[C@H](O)C2(C)C` returned an IC50 of 2780 nM. In addition, the Intrinsic activity in the experiment filed under Cavia porcellus [2] was 0.84.
`CC1(C)C=C(N2CCCCC2=O)c2ccc(C(F)(F)F)cc21` returned an IC50 in the experiment filed under Cavia porcellus [1] (Cavia porcellus, Trachea) of 8500 nM. In the experiment filed under Cavia porcellus [2], this molecule registered an Intrinsic activity of 0.89.
Consider `CC1(C)C=C(n2ccccc2=O)c2cc([N+](=O)[O-])ccc21`, for which the IC50 in the experiment filed under Cavia porcellus [1] (Cavia porcellus, Trachea) came out at 840 nM. The Intrinsic activity in the experiment listed under Cavia porcellus [2] worked out at 0.95.
`CC1(C)c2ccc([N+](=O)[O-])cc2[C@@H](N2CCCC2=O)[C@H]1O` (relative stereo) had a concentration for half-maximal inhibition (IC50) in the experiment listed under Cavia porcellus [1] (Cavia porcellus, Trachea) of over 20000 nM. The molecule further had an Intrinsic activity in the experiment listed under Cavia porcellus [2] of 0.26.
`O=C1CCCN1[C@@H]1c2cc([N+](=O)[O-])ccc2C[C@H]1O`: the concentration for half-maximal inhibition (IC50) in the experiment listed under Cavia porcellus [1] (Cavia porcellus, Trachea) was over 20000 nM. In the experiment listed under Cavia porcellus [2], this molecule had an Intrinsic activity of 0.4.
With `CC1(C)c2ccc([N+](=O)[O-])cc2[C@@H](n2ccccc2=O)[C@@H]1O`, in the experiment filed under Cavia porcellus [1] (Cavia porcellus, Trachea), the IC50 was 150 nM. Also, the Intrinsic activity in the experiment listed under Cavia porcellus [2] stood at 0.89.
For `CC1(C)C=C(n2ccccc2=O)c2cc(C#N)ccc21`, in that order: 5260 nM and 0.77.
The molecule `C[C@@H]1CCC(=O)N1[C@@H]1c2cc([N+](=O)[O-])ccc2C(C)(C)[C@H]1O` (stereo in doubt; 36) gave an IC50 in the experiment filed under Cavia porcellus [1] of 260 nM. The same molecule returned an Intrinsic activity in the experiment listed under Cavia porcellus [2] of 0.99.
`CC1(C)c2ccc([N+](=O)[O-])cc2[C@@H](N2CCCC2=O)[C@@H]1O` gave an IC50 in the experiment listed under Cavia porcellus [1] (Cavia porcellus, Trachea) of 2800 nM. For the same molecule, the Intrinsic activity in the experiment filed under Cavia porcellus [2] is 0.88.
`CC1(C)C=C(Cn2ccccc2=O)c2cc(C#N)ccc21` registered an IC50 in the experiment listed under Cavia porcellus [1] (Cavia porcellus, Trachea) of over 20000 nM. Also, the Intrinsic activity in the experiment filed under Cavia porcellus [2] worked out at 0.32.
Molecule `CC1CCC(=O)N1[C@@H]1c2cc([N+](=O)[O-])ccc2C(C)(C)[C@H]1O` (stereo in doubt; 36a) came in with an Intrinsic activity in the experiment listed under Cavia porcellus [2] of 0.89.
For the molecule `CCc1ccc2c(c1)[C@@H](n1ccccc1=O)[C@H](O)C2(C)C`, the IC50 in the experiment filed under Cavia porcellus [1] (Cavia porcellus, Trachea) was found to be 2170 nM. Also, the Intrinsic activity in the experiment filed under Cavia porcellus [2] is on record as 0.93.
`CC1(C)c2ccc(C#N)cc2[C@@H](n2ccccc2=O)[C@@H]1O` registered an IC50 in the experiment filed under Cavia porcellus [1] (Cavia porcellus, Trachea) of 1940 nM. Besides, the Intrinsic activity in the experiment filed under Cavia porcellus [2] came out at 0.81.
The like results for `CCc1ccc2c(c1)C(C)(C)[C@@H](O)[C@@H]2N1CCCCC1=O` were, in that order, over 20000 nM and 0.4.
In turn, `C[C@@H]1CCC(=O)N1[C@@H]1c2cc([N+](=O)[O-])ccc2C(C)(C)[C@H]1O` (stereo in doubt; 37) came in with an IC50 in the experiment listed under Cavia porcellus [1] of over 20000 nM. For the same molecule, in the experiment listed under Cavia porcellus [2], the Intrinsic activity is reported as 0.3.
With `CC1(C)c2cc(C(F)(F)F)ccc2[C@@H](N2CCCCC2=O)[C@@H]1O`, the IC50 in the experiment listed under Cavia porcellus [1] (Cavia porcellus, Trachea) was over 20000 nM. This molecule displayed an Intrinsic activity in the experiment filed under Cavia porcellus [2] of 0.15.
Turning to `CC1(C)C=C(CN2CCCC2=O)c2cc(C#N)ccc21`, the 50% inhibitory concentration (IC50) in the experiment filed under Cavia porcellus [1] (Cavia porcellus, Trachea) was 14000 nM. Also, in the experiment listed under Cavia porcellus [2], the Intrinsic activity was 0.6.
For `CC1(C)c2ccc(N)cc2[C@@H](n2ccccc2=O)[C@@H]1O`, the IC50 in the experiment filed under Cavia porcellus [1] (Cavia porcellus, Trachea) is over 20000 nM. For the same molecule, the Intrinsic activity in the experiment listed under Cavia porcellus [2] is given as 0.1.
For the molecule `C[C@H]1CCC(=O)N1C1=CC(C)(C)c2ccc([N+](=O)[O-])cc21`, the Intrinsic activity entry in the experiment listed under Cavia porcellus [3] was “Insufficient material”. The IC50 result in the experiment listed under Cavia porcellus [4] was “Insufficient material”.
On to `CC1(C)c2ccc(C#N)cc2[C@@H](N2CCCCC2=O)[C@@H]1O`, for which the half-inhibitory concentration (IC50) in the experiment filed under Cavia porcellus [1] (Cavia porcellus, Trachea) came to 270 nM. The same molecule registered an Intrinsic activity in the experiment listed under Cavia porcellus [2] of 0.94.
As to `CC1CCC(=O)N1[C@@H]1c2cc([N+](=O)[O-])ccc2C(C)(C)[C@H]1O` (stereo in doubt; 36b), in the experiment filed under Cavia porcellus [1], the IC50 was 3900 nM. For the same molecule, the Intrinsic activity in the experiment filed under Cavia porcellus [2] stood at 0.9.
`CC1(C)c2ccc(I)cc2[C@@H](N2CCCCC2=O)[C@@H]1O` returned an Intrinsic activity in the experiment filed under Cavia porcellus [2] of 0.96.
Take `CC1(C)c2cc(C(F)(F)F)ccc2[C@@H](n2ccccc2=O)[C@@H]1O`: the IC50 in the experiment filed under Cavia porcellus [1] (Cavia porcellus, Trachea) was over 20000 nM. The molecule further had an Intrinsic activity in the experiment filed under Cavia porcellus [2] of 0.14.
